Values after ≈ are worked out from the molar mass of the structure shown. Active and inactive are the calls of the source. The rule behind the calls is not given here.
How the values were obtained:
[1] = test system: Salmonella typhi; assay: Antibacterial activity against Salmonella typhi after 48 hrs by well diffusion assay
[2] = test system: Staphylococcus aureus; assay: Antibacterial activity against Staphylococcus aureus after 48 hrs by well diffusion assay; format: functional
Outline: (§1)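 Clinical isolates identified biochemically; maintained on yeast extract–peptone–NaCl agar, pH 7.2, at 28 ± 2 °C. About 1 mL inoculum mixed into molten nutrient agar and poured. A central 5 mm well was cut and filled with 50 μL of compound in 10% DMSO, filter-sterilized, at various concentrations. 10% DMSO served as control. Inhibition zones were read after 48 h at room temperature.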

[3] = test system: Pseudomonas aeruginosa; assay: Antibacterial activity against Pseudomonas aeruginosa after 48 hrs by well diffusion assay; format: functional
Outline: as §1

[4] = test system: Streptococcus pneumoniae; assay: Antibacterial activity against Streptococcus pneumoniae after 48 hrs by well diffusion assay; format: functional
Outline: as §1

[5] = Salmonella enterica subsp. enterica serovar Typhi

`Cc1c(C2=CC(c3ccc(F)cc3)NC(=S)N2)nnn1Cc1ccccc1` (configuration not stated) was tested, and the MIC99 [1, 5] was “inactive”, the MIC99 [2] was 85 µg/mL (≈ 224 µM) and the MIC99 [3] was 130 µg/mL (≈ 343 µM). For the same molecule, the MIC99 [4] was 100 µg/mL (≈ 264 µM).

In the case of `Cc1c(C2=CC(c3ccccc3Br)NC(=S)N2)nnn1Cc1ccccc1` (configuration not stated), the MIC99 [1, 5] is reported as “inactive”, the MIC99 [2] is reported as “inactive” and the MIC99 [3] is reported as “inactive”. It also gave an MIC99 [4] of 33 µg/mL (≈ 74.9 µM).

`Cc1c(C2=CC(c3ccc(Br)cc3)NC(=S)N2)nnn1Cc1ccccc1` (configuration not stated) was tested, and the MIC99 ([1]; Salmonella enterica) was 120 µg/mL (≈ 272 µM), the MIC99 [2] was 95 µg/mL (≈ 216 µM) and the MIC99 [3] was 100 µg/mL (≈ 227 µM). The MIC99 [4] was 44 µg/mL (≈ 99.9 µM).

In the case of `COc1ccc(C2C=C(c3nnn(Cc4ccccc4)c3C)NC(=S)N2)c(OC)c1` (configuration not stated), the MIC99 ([1]; Salmonella enterica) is reported as 32 µg/mL (≈ 75.9 µM), the MIC99 [2] is reported as “inactive” and the MIC99 [3] is reported as “inactive”. For the same molecule, the MIC99 [4] was 42 µg/mL (≈ 99.6 µM).

For `CN(C)[C@@H]1C(O)=C(C(N)=O)C(=O)[C@@]2(O)C(O)=C3C(=O)c4c(O)cccc4[C@@](C)(O)[C@H]3C[C@@H]12` [TETRACYCLINE], the MIC99 ([1]; Salmonella enterica) was 15 µg/mL (≈ 33.8 µM), the MIC99 [2] was 10 µg/mL (≈ 22.5 µM) and the MIC99 [3] was 10 µg/mL (≈ 22.5 µM). The MIC99 [4] was 20 µg/mL (≈ 45 µM).

In the case of `Cc1ccccc1C1C=C(c2nnn(Cc3ccccc3)c2C)NC(=S)N1` (configuration not stated), the MIC99 ([1]; Salmonella enterica) is reported as 25 µg/mL (≈ 66.6 µM), the MIC99 [2] is reported as 37 µg/mL (≈ 98.5 µM) and the MIC99 [3] is reported as 18 µg/mL (≈ 47.9 µM). For the same molecule, the MIC99 [4] was 19 µg/mL (≈ 50.6 µM).

For `COc1ccc(C2C=C(c3nnn(Cc4ccccc4)c3C)NC(=S)N2)cc1` (configuration not stated), the MIC99 [1, 5] was “inactive”, the MIC99 [2] was “inactive” and the MIC99 [3] was 10 µg/mL (≈ 25.5 µM). It also gave an MIC99 [4] of 40 µg/mL (≈ 102 µM).

`Cc1c(C2=CC(c3ccc(Cl)cc3)NC(=S)N2)nnn1Cc1ccccc1` (configuration not stated) gave an MIC99 ([1]; Salmonella enterica) of 20 µg/mL (≈ 50.5 µM), an MIC99 [2] of 10 µg/mL (≈ 25.3 µM) and an MIC99 [3] of 9 µg/mL (≈ 22.7 µM). It also gave an MIC99 [4] of 10 µg/mL (≈ 25.3 µM).

`Cc1ccc(C2C=C(c3nnn(Cc4ccccc4)c3C)NC(=S)N2)cc1` (configuration not stated) showed an MIC99 ([1]; Salmonella enterica) of 13 µg/mL (≈ 34.6 µM), an MIC99 [2] of 8 µg/mL (≈ 21.3 µM) and an MIC99 [3] of 10 µg/mL (≈ 26.6 µM). It also gave an MIC99 [4] of 16 µg/mL (≈ 42.6 µM).

`Cc1c(C2=CC(c3ccc([N+](=O)[O-])cc3)NC(=S)N2)nnn1Cc1ccccc1` (configuration not stated) gave an MIC99 ([1]; Salmonella enterica) of 80 µg/mL (≈ 197 µM), an MIC99 [2] of 20 µg/mL (≈ 49.2 µM) and an MIC99 [3] of 20 µg/mL (≈ 49.2 µM). For the same molecule, the MIC99 [4] was 20 µg/mL (≈ 49.2 µM).

`Cc1c(C2=CC(c3ccccc3)NC(=S)N2)nnn1Cc1ccccc1` (configuration not stated) gave an MIC99 ([1]; Salmonella enterica) of 18 µg/mL (≈ 49.8 µM), an MIC99 [2] of 10 µg/mL (≈ 27.7 µM) and an MIC99 [3] of 12 µg/mL (≈ 33.2 µM). It also gave an MIC99 [4] of 19 µg/mL (≈ 52.6 µM).

`Cc1c(C2=CC(c3cccc(Br)c3)NC(=S)N2)nnn1Cc1ccccc1` (configuration not stated) showed an MIC99 ([1]; Salmonella enterica) of 90 µg/mL (≈ 204 µM), an MIC99 [2] of 22 µg/mL (≈ 50 µM) and an MIC99 [3] of 24 µg/mL (≈ 54.5 µM). For the same molecule, the MIC99 [4] was 35 µg/mL (≈ 79.5 µM).

With `Cc1c(C2=CC(c3ccc(Cl)cc3Cl)NC(=S)N2)nnn1Cc1ccccc1` (configuration not stated) the MIC99 [1, 5] was “inactive”, the MIC99 [2] was 43 µg/mL (≈ 99.9 µM) and the MIC99 [3] was “inactive”. It also gave an MIC99 [4] of 25 µg/mL (≈ 58.1 µM).

— ChEMBL document CHEMBL2151014, “Facile water promoted synthesis of 1,2,3-triazolyl dihydropyrimidine-2-thione hybrids - highly potent antibacterial agents” (2012)
